ChEMBL document CHEMBL5653632, “PRMT5 inhibition disrupts splicing and stemness in glioblastoma” (Nat Commun, 2021)
Activity calls are given as the source filed them. The calls are words filed in the database; no cut-off is given here.

Columns and labels:
G583 = experiment: Antiproliferative activity against human G583 cells at 1 uM incubated for 9 to 12 days by IncuCyte zoom live-cell imaging analysis; assay type: functional, cell-based; settings: time 9-12 day
Procedure, shortened: (§1)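 Adherent GSCs were cultured in serum-free medium with EGF and bFGF on poly-L-ornithine/laminin and plated in triplicate in 96-well plates. They were treated at 1 µM, with 1 µM SGC2096 or 0.05% DMSO as controls, for 9–12 days or until DMSO wells were confluent. Medium with drug was refreshed every 5 days. IncuCyte confluence was imaged every 8 h and normalized to each well's initial confluence.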

G411 = experiment: Antiproliferative activity against human G411 cells at 1 uM incubated for 9 to 12 days by IncuCyte zoom live-cell imaging analysis; assay type: functional, cell-based; settings: time 9-12 day; procedure, shortened: as §1
G561 = experiment: Antiproliferative activity against human G561 cells at 1 uM incubated for 9 to 12 days by IncuCyte zoom live-cell imaging analysis; assay type: functional, cell-based; settings: time 9-12 day; procedure, shortened: as §1
[1] = target: Protein arginine N-methyltransferase 5 (Homo sapiens) (UniProt O14744); experiment: Inhibition of PRMT5 in human G561 cells assessed as reduction in SDMA level at 1 uM after 5 days by Western blot analysis; assay type: cell-based; settings: time 5.0 day
Chain of Protein arginine N-methyltransferase 5 (Homo sapiens) (O14744 whole entry): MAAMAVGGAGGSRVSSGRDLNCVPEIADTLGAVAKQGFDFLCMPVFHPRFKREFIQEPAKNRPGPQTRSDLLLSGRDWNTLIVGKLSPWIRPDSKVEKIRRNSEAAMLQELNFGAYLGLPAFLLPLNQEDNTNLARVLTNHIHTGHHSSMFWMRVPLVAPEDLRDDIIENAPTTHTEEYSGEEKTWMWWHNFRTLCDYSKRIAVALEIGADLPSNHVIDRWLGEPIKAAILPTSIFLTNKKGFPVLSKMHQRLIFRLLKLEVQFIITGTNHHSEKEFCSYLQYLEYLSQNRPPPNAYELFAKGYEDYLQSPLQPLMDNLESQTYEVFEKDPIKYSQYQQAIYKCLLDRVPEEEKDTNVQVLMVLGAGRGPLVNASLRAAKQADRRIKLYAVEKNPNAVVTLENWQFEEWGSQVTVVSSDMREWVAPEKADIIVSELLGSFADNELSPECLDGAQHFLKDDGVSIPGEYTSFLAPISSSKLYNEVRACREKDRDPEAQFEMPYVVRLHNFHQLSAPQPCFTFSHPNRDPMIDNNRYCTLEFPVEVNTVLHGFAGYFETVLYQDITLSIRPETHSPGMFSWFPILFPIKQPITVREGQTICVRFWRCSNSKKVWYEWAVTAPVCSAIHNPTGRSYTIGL
Procedure, shortened: (§2)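 Symmetric dimethylarginine on SmB/B' was measured by western blot with IRDye secondary antibodies and infrared imaging.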

[2] = target: Protein arginine N-methyltransferase 5 (Homo sapiens) (UniProt O14744); experiment: Inhibition of PRMT5 in human G583 cells assessed as reduction in SDMA level at 1 uM after 5 days by Western blot analysis; assay type: cell-based; settings: time 5.0 day; procedure, shortened: as §2
[3] = target: Protein arginine N-methyltransferase 5 (Homo sapiens) (UniProt O14744); experiment: Inhibition of PRMT5 in human G411 cells assessed as reduction in SDMA level at 1 uM after 5 days by Western blot analysis; assay type: cell-based; settings: time 5.0 day; procedure, shortened: as §2

inhibition [1]: inactive
inhibition [2]: inactive
inhibition [3]: inactive
Compound: O=C(NC[C@H](O)CN1CCCCC1)c1ccnc(NC2CCC2)c1
Activity (G583): inactive
Activity (G411): inactive
Activity (G561): inactive
